According to ChEMBL document CHEMBL1138329, “Pharmacokinetic/pharmacodynamic model-guided identification of hypoxia-selective 1,2,4-benzotriazine 1,4-dioxides with antitumor activity: the role of extravascular transport” (J Med Chem, 2007):

What was measured:
[1] = Solubility in culture medium in presence of 5% fetal calf serum; assay type: physicochemical; settings: culture medium with 5% fetal calf serum
HT-29 [2] = assay: Cytotoxicity against human HT29 cells under hypoxic conditions after 4 hrs; assay type: functional, cell-based; settings: HT-29, 4 h
HT-29 [3] = assay: Ratio of IC50 for HT29 cells under oxic conditions to hypoxic conditions after 4 hrs; assay type: functional, Homo sapiens
SiHa [4] = assay: Cytotoxicity against human SiHa cells under hypoxic conditions after 4 hrs; assay type: functional, cell-based
SiHa [5] = assay: Ratio of IC50 for SiHa cells under oxic conditions to hypoxic conditions after 4 hrs; assay type: functional, Homo sapiens
HT-29 [6] = assay: Effect on human HT29 cells under hypoxic conditions assessed as drug level causing 10% clonogenic survival; assay type: functional
In short: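 HT29 suspensions (1 or 2 × 10^6 cells/mL) in serum-free medium were stirred under 5% CO2/95% N2 for 90 min. Drug was added from deoxygenated DMSO stock at a level giving about 10% survival at 1 h, and samples were taken up to 3 h. Clonogenic survival (14 days, methylene blue) was fitted with the HPLC concentration–time data, and the 10% survival exposure was interpolated.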

HT-29 [7] = assay: Diffusion coefficient, D in HT29 multicellular layers; assay type: ADME, cell-based; settings: human
In short: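 HT29 multicellular layers were grown 3 days on collagen-coated Teflon membranes, equilibrated 60 min under 95% O2/5% CO2 at 37 °C, then placed in a diffusion chamber. Donor and receiver were sampled up to 5 h and assayed by HPLC. D came from fitting both profiles to a Fickian model with membrane and MCL in series, corrected by support-only Ds.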

Mus musculus = assay: Toxicity in ip dosed CD1 mouse; assay type: organism-based; settings: in vivo
In short: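 MTD in CD-1 homozygous nude mice after single i.p. doses (HCl salts in saline, 5% DMSO/saline or lactate buffer pH 4.0), escalated in 1.33-fold increments. MTD taken as the highest dose causing no death, no body weight loss >15% and no other severe morbidity in any of 6 mice.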

[8] = Cmax in CD1 mouse at 1000 umol/kg, ip; assay type: ADME, organism-based; set-up: dose 1000 umol/kg, route intraperitoneal; settings: in vivo
In short: (§1)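 Single i.p. dose to CD-1 homozygous nude mice, drug as HCl salt in 0.9% saline, 5% DMSO/saline or lactate buffer (pH 4.0). Plasma total drug measured by HPLC at 75 or 100% of MTD (MTD from 1.33-fold dose steps, 6 mice). Noncompartmental analysis gave AUC, Cmax and t1/2.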

[9] = Half life in CD1 mouse at 1000 umol/kg, ip; assay type: ADME, organism-based; settings: in vivo; in short: as §1
HT-29 [10] = assay: Antitumor activity against human HT29 cells implanted in CD1 mouse assessed as clonogenic survival at 1000 umol/kg, ip after 18 hrs relative to control; assay type: functional
In short: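 HT29 xenografts in CD-1 homozygous nude mice; single i.p. dose of drug alone, formulated as the HCl salt in 0.9% saline, 5% DMSO/saline or lactate buffer (pH 4.0). Tumors excised 18 h later, dissociated to single-cell suspensions and plated. Clonogens/g of tumor counted; surviving fraction = treated/control clonogens/g.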

HT-29 [11] = assay: Antitumor activity against human HT29 cells implanted in CD1 mouse at 1000 umol/kg, ip administered 5 mins after irradiation by excision assay relative to radiation alone; assay type: functional
In short: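 Hypoxic-cell excision assay in HT29 xenografts in CD-1 homozygous nude mice. Mice received 20 Gy γ radiation to sterilize oxic tumor cells, then a single i.p. drug dose (HCl salt in saline, 5% DMSO/saline or pH 4.0 lactate buffer) 5 min later. Tumors excised at 18 h and plated for clonogens/g. Log cell kill = log(clonogens/g, radiation only) − log(clonogens/g, radiation plus drug).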

[12] = Cmax in CD1 mouse at 750 umol/kg, ip; assay type: ADME, organism-based; set-up: dose 750 umol/kg, route intraperitoneal; settings: in vivo; in short: as §1
[13] = Half life in CD1 mouse at 750 umol/kg, ip; assay type: ADME, organism-based; settings: in vivo; in short: as §1
[14] = AUC in CD1 mouse at 750 umol/kg, ip; assay type: ADME, organism-based; settings: plasma; in short: as §1
[15] = Cmax in CD1 mouse at 316 umol/kg, ip; assay type: ADME, organism-based; set-up: dose 316 umol/kg, route intraperitoneal; settings: in vivo; in short: as §1
[16] = Half life in CD1 mouse at 316 umol/kg, ip; assay type: ADME, organism-based; settings: in vivo; in short: as §1
[17] = AUC in CD1 mouse at 316 umol/kg, ip; assay type: ADME, organism-based; settings: plasma; in short: as §1

Row | solubility [1] [mM] | D (HT-29 [7]) [cm²/s] | Structure (SMILES) | IC50 (HT-29 [2]) [nM] | Ratio IC50 (HT-29 [3]) | IC50 (SiHa [4]) [nM] | Ratio IC50 (SiHa [5]) | Activity (HT-29 [6]) [µM·h] | MTD (Mus musculus) [µmol/kg] | Cmax [8] [µM] | half-life [9] [min] | LCK (HT-29 [10]) | LCK (HT-29 [11]) | Cmax [12] [µM] | half-life [13] [min] | AUC [14] [µM·h] | Cmax [15] [µM] | half-life [16] [min] | AUC [17] [µM·h]
1 | > 51 |  | CCOc1ccc2c(c1)[n+]([O-])c(NCCCN1CCOCC1)n[n+]2[O-] | 18000 | 52 | 7600 | 140 | 260.6 |  |  |  |  |  |  |  |  |  |  | 
2 | 38 | 1.87e-07 | CN(C)CCCNc1n[n+]([O-])c2ccccc2[n+]1[O-] | 3400 | 49 | 2300 | 82 | 7.8 |  |  |  |  |  |  |  |  |  |  | 
3 | 32 | 1.75e-06 | CCCN(CCC)CCNc1n[n+]([O-])c2ccc(C(C)(C)C)cc2[n+]1[O-] | 8300 | 18 | 3800 | 35 | 66.6 |  |  |  |  |  |  |  |  |  |  | 
4 | > 49 | 7.23e-07 | [O-][n+]1nc(NCCN2CCCCC2)[n+]([O-])c2ccccc21 | 1800 | 24 | 1100 | 55 | 2.8 |  |  |  |  |  |  |  |  |  |  | 
5 | 28 | 1.5e-06 | CC(C)(C)c1ccc2c(c1)[n+]([O-])c(NCCN1CCCCC1)n[n+]2[O-] | 4000 | 31 | 600 | 121 | 30.3 |  |  |  |  |  |  |  |  |  |  | 
6 | 45 |  | CCN(CC)CCNc1n[n+]([O-])c2ccc(C(C)C)cc2[n+]1[O-] | 2000 | 122 | 800 | 113 | 18.6 |  |  |  |  |  |  |  |  |  |  | 
7 | 30 |  | CC(C)c1ccc2c(c1)[n+]([O-])c(NCCN1CCOCC1)n[n+]2[O-] | 45100 | 14 | 15500 | 33 | 217.8 |  |  |  |  |  |  |  |  |  |  | 
8 | 39 |  | CCCN(CCC)CCNc1n[n+]([O-])c2ccc(C(C)C)cc2[n+]1[O-] | 4400 | 35 | 900 | 65 | 41.6 |  |  |  |  |  |  |  |  |  |  | 
9 | 29 |  | COc1ccc2c(c1)[n+]([O-])c(NCCN1C(C)CCCC1C)n[n+]2[O-] (stereo not drawn) | 3900 | 34 | 1000 | 121 | 26.1 |  |  |  |  |  |  |  |  |  |  | 
10 | 48 | 6.81e-07 | CC1CCCC(C)N1CCNc1n[n+]([O-])c2ccccc2[n+]1[O-] (stereo not drawn) | 2200 | 15 | 900 | 41 | 5.7 |  |  |  |  |  |  |  |  |  |  | 
11 | 23 |  | CCN(CC)CCNc1n[n+]([O-])c2ccc(Cl)cc2[n+]1[O-] | 300 | 43 | 200 | 28 |  |  |  |  |  |  |  |  |  |  |  | 
12 | 50 |  | CN(C)CCNc1n[n+]([O-])c2ccccc2[n+]1[O-] | 700 | 80 | 200 | 157 | 3.2 |  |  |  |  |  |  |  |  |  |  | 
13 | 18 |  | CC(C)c1ccc2c(c1)[n+]([O-])c(NCCN1CCCCC1)n[n+]2[O-] | 2700 | 41 | 1100 | 65 | 15.2 |  |  |  |  |  |  |  |  |  |  | 
14 | > 49 |  | CCN(CC)CCNc1n[n+]([O-])c2ccc(C)cc2[n+]1[O-] | 1000 | 51 | 300 | 35 | 8.3 |  |  |  |  |  |  |  |  |  |  | 
15 | 61 |  | [O-][n+]1nc(NCCN2CCCC2)[n+]([O-])c2ccccc21 | 600 | 70 | 200 | 132 | 3.6 |  |  |  |  |  |  |  |  |  |  | 
16 | 39 |  | CCc1ccc2c(c1)[n+]([O-])c(NCCN1CCCCC1)n[n+]2[O-] | 1500 | 65 | 1000 | 50 | 11.9 |  |  |  |  |  |  |  |  |  |  | 
17 | 42 |  | CC(C)c1ccc2c(c1)[n+]([O-])c(NCCN(C)C)n[n+]2[O-] | 1900 | 120 | 1100 | 104 | 11.6 |  |  |  |  |  |  |  |  |  |  | 
18 | 49 |  | Cc1ccc2c(c1)[n+]([O-])c(NCCCN1CCC(C#N)C1)n[n+]2[O-] (stereo not drawn) | 14100 | 54 | 9200 | 54 | 62.2 |  |  |  |  |  |  |  |  |  |  | 
19 | 47 |  | COc1ccc2c(c1)[n+]([O-])c(NCCCN1CCC(C#N)C1)n[n+]2[O-] (stereo not drawn) | 40600 | 41 | 31900 | 36 | 211.4 |  |  |  |  |  |  |  |  |  |  | 
20 | 3.2 | 1.1e-06 | [O-][n+]1nc(NCCN2CCCCC2)[n+]([O-])c2cc(Cl)ccc21 | 400 | 19 | 200 | 18 |  |  |  |  |  |  |  |  |  |  |  | 
21 | 1.8 |  | CC(C)(C)c1ccc2c(c1)[n+]([O-])c(NCCN1CCOCC1)n[n+]2[O-] | 61200 | 13 | 10900 | 55 |  |  |  |  |  |  |  |  |  |  |  | 
22 | 48 |  | COc1ccc2c(c1)[n+]([O-])c(NCCN1CCOCC1)n[n+]2[O-] | 103000 | >39 | 40900 | 70 |  |  |  |  |  |  |  |  |  |  |  | 
23 | 0.6 |  | CCCN(CCC)CCNc1n[n+]([O-])c2ccc(Cl)cc2[n+]1[O-] | 600 | 9 | 300 | 21 |  |  |  |  |  |  |  |  |  |  |  | 
24 | > 44 |  | COc1ccc2c(c1)[n+]([O-])c(NCCCN1CCOCC1)n[n+]2[O-] | 22000 | >8 | 10200 | 447 | 149.7 |  |  |  |  |  |  |  |  |  |  | 
25 | > 48 |  | CCN(CC)CCNc1n[n+]([O-])c2ccc(C(C)(C)C)cc2[n+]1[O-] | 4300 | 37 | 900 | 90 | 33.1 |  |  |  |  |  |  |  |  |  |  | 

Row | Structure (SMILES) | solubility [1] [mM] | D (HT-29 [7]) [cm²/s] | IC50 (HT-29 [2]) [nM] | Ratio IC50 (HT-29 [3]) | IC50 (SiHa [4]) [nM] | Ratio IC50 (SiHa [5]) | Activity (HT-29 [6]) [µM·h] | MTD (Mus musculus) [µmol/kg] | Cmax [8] [µM] | half-life [9] [min] | LCK (HT-29 [10]) | LCK (HT-29 [11]) | Cmax [12] [µM] | half-life [13] [min] | AUC [14] [µM·h] | Cmax [15] [µM] | half-life [16] [min] | AUC [17] [µM·h]
26 | Cc1ccc2c(c1)[n+]([O-])c(N)n[n+]2[O-] | 3 | 5.43e-07 | 12900 | 36 |  |  | 61.9 | 1000 | 198 | 34.1 | 0.39 | 2.16 |  |  |  |  |  | 
27 | Cc1ccc2c(c1)[n+]([O-])c(NCCN1CCOCC1)n[n+]2[O-] | > 46 | 4.52e-07 | 21800 | 55 | 8300 | 86 | 134 | 1000 |  |  |  |  | 132 | 15.4 | 86.8 |  |  | 
28 | CCc1ccc2c(c1)[n+]([O-])c(NCCN(C)C)n[n+]2[O-] | > 49 |  | 1300 | 116 | 500 | 186 | 6.2 | 421 |  |  |  |  |  |  |  | 21.6 | 12.7 | 13.2
29 | COc1ccc2c(c1)[n+]([O-])c(NCCN1CCCCC1)n[n+]2[O-] | 45 |  | 10800 | 24 | 3000 | 65 | 38.9 | 421 |  |  |  |  |  |  |  | 26.7 | 24.6 | 20.2
30 | CCCN(CCC)CCNc1n[n+]([O-])c2ccc(C)cc2[n+]1[O-] | 38 | 1.48e-06 | 2700 | 108 | 600 | 149 | 38.6 | 421 |  |  |  |  |  |  |  | 3.8 | 17.3 | 2.6
